Data on 33 compounds can be found in ChEMBL document CHEMBL5620393, “New aryl and acylsulfonamides as state-dependent inhibitors of Nav1.3 voltage-gated sodium channel” (Eur J Med Chem, 2023).

pIC50: −log10 of the molar value. Activity calls are given as the source filed them. The rule behind the calls is not given here.

Series [1] has as its target T1, Sodium channel protein type 5 subunit alpha (Homo sapiens, UniProt Q14524). The experiment in a line: Inhibition of human Nav1.5 expressed in CHO cells under tonic pulse 1 by automated patch clamp electrophysiology analysis. It counts as cell-based. Background: In patch-clamp work, channel activity is measured electrically.
Series [2] has as its target T1, Sodium channel protein type 5 subunit alpha. The experiment in a line: Inhibition of human Nav1.5 expressed in Xenopus laevis oocytes at closed state at 1 uM by two electrode voltage-clamp assay. The note with it: oocyte. Type of series: cell-based. Summed up:
(§1)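 TEVC on Nav channels expressed in Xenopus laevis oocytes. Each oocyte was injected with 50 nL cRNA at 1 ng/nL and recorded 1–4 days later at 18–22 °C. Bath (mM): NaCl 96, KCl 2, CaCl2 1.8, MgCl2 2, HEPES 5, pH 7.4. Electrodes held 3 M KCl at 0.8–1.5 MΩ. Compound tested at 1 μM. Mean ± SD, n ≥ 5.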
In general terms: Two-electrode voltage clamp is typically applied to oocytes expressing channels or transporters.

The target is the same in series [3]. Put plainly: Inhibition of human Nav1.5 expressed in CHO cells by automated patch clamp electrophysiology analysis.
In series [4] the target is T2, Sodium channel protein type 3 subunit alpha (Homo sapiens, UniProt Q9NY46). The experiment in a line: Inhibition of human Nav1.3 expressed in CHO cells under inactivated state by automated patch clamp electrophysiology analysis. It counts as cell-based.
Series [5] concerns the target T2, Sodium channel protein type 3 subunit alpha. Put plainly: Inhibition of human Nav1.3 expressed in CHO cells under resting state by automated patch clamp electrophysiology analysis. Type of series: cell-based.
The target in series [6] is Sodium channel protein type 2 subunit alpha (Rattus norvegicus) (UniProt P04775). Put plainly: Inhibition of rat Nav1.2 expressed in Xenopus laevis oocytes at closed state at 1 uM by two electrode voltage-clamp assay. Type of series: cell-based. As to conditions: Oocyte. Summed up:
as §1

Series [7] deals with Sodium channel protein type 9 subunit alpha (Homo sapiens, UniProt Q15858). Put plainly: Inhibition of human Nav1.7 expressed in Xenopus laevis oocytes at closed state at 1 uM by two electrode voltage-clamp assay. Type of series: cell-based. The note with it: Oocyte. Summed up: as §1
In series [8] the target is Sodium channel protein type 8 subunit alpha (Mus musculus) (UniProt Q9WTU3). Put plainly: Inhibition of mouse Nav1.6 expressed in Xenopus laevis oocytes at closed state at 1 uM by two electrode voltage-clamp assay. The note with it: Oocyte. It counts as cell-based. Summed up:
as §1

Series [9] deals with Sodium channel protein type 4 subunit alpha (Rattus norvegicus) (UniProt P15390). Put plainly: Inhibition of rat Nav1.4 expressed in Xenopus laevis oocytes at closed state at 1 uM by two electrode voltage-clamp assay. Type of series: cell-based. The note with it: Oocyte. Summed up: as §1
In series [10] the target is Sodium channel protein type 1 subunit alpha (Homo sapiens) (UniProt P35498). Put plainly: Inhibition of human Nav1.1 expressed in Xenopus laevis oocytes at closed state at 1 uM by two electrode voltage-clamp assay. It counts as cell-based. The note with it: Oocyte. Summed up:
as §1

Series [11] addresses Sodium channel protein type 10 subunit alpha (Homo sapiens) (UniProt Q9Y5Y9). Put plainly: Inhibition of human Nav1.8 expressed in Xenopus laevis oocytes at closed state at 1 uM by two electrode voltage-clamp assay. Type of series: cell-based. The note with it: Oocyte. Summed up: as §1

Sequence of Sodium channel protein type 9 subunit alpha (Q15858 whole entry, looked up): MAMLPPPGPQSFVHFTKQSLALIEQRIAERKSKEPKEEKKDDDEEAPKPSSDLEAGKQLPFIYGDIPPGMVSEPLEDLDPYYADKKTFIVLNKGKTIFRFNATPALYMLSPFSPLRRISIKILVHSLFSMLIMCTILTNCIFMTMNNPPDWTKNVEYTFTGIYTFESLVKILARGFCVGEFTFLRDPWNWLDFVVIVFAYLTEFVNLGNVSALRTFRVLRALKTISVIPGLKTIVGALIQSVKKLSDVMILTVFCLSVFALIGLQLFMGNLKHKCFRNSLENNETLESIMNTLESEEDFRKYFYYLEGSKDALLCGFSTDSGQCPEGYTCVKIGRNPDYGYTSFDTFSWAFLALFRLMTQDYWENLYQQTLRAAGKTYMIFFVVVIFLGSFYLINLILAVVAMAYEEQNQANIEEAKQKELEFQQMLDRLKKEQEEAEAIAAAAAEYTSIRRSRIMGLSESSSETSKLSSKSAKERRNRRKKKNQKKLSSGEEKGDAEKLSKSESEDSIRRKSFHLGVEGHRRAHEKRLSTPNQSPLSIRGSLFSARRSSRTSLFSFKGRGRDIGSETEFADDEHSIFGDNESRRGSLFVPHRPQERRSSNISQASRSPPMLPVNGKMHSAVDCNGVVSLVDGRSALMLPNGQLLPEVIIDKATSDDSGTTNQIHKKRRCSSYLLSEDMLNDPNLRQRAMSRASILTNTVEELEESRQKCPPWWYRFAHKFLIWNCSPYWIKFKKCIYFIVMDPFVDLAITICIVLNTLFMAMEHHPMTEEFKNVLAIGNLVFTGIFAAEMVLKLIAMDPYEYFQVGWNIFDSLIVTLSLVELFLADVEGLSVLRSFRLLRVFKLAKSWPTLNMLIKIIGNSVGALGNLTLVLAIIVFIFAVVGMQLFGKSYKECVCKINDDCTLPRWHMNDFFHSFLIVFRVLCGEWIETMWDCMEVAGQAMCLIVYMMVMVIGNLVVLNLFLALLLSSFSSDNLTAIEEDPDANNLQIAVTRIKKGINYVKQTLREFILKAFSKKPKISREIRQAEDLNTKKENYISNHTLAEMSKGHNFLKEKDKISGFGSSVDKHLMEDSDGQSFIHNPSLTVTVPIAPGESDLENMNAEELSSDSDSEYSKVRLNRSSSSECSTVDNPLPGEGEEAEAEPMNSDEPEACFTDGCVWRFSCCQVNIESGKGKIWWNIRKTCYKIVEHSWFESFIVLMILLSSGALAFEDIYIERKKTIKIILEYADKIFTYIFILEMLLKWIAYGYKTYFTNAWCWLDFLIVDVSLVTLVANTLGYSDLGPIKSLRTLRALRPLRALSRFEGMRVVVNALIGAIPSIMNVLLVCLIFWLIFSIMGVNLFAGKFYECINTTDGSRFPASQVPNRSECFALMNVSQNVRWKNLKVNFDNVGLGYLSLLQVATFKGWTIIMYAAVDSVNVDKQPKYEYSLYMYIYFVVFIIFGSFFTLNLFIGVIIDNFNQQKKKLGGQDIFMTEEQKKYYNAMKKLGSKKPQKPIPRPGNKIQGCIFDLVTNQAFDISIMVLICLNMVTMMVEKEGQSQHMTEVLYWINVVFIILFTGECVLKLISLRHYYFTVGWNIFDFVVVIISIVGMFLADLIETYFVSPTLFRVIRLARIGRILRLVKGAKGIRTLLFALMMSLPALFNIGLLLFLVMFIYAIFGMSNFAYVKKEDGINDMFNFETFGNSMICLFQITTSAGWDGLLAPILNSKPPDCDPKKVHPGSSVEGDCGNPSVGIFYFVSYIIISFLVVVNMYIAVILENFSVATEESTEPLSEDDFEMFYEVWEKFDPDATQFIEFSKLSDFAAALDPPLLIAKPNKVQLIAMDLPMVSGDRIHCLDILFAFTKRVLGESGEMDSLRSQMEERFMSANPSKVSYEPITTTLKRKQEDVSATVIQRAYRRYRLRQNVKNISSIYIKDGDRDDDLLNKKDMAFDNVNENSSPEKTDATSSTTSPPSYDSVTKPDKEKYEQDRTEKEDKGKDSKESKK
Sequence of Sodium channel protein type 8 subunit alpha (Mus musculus) (Q9WTU3 whole entry): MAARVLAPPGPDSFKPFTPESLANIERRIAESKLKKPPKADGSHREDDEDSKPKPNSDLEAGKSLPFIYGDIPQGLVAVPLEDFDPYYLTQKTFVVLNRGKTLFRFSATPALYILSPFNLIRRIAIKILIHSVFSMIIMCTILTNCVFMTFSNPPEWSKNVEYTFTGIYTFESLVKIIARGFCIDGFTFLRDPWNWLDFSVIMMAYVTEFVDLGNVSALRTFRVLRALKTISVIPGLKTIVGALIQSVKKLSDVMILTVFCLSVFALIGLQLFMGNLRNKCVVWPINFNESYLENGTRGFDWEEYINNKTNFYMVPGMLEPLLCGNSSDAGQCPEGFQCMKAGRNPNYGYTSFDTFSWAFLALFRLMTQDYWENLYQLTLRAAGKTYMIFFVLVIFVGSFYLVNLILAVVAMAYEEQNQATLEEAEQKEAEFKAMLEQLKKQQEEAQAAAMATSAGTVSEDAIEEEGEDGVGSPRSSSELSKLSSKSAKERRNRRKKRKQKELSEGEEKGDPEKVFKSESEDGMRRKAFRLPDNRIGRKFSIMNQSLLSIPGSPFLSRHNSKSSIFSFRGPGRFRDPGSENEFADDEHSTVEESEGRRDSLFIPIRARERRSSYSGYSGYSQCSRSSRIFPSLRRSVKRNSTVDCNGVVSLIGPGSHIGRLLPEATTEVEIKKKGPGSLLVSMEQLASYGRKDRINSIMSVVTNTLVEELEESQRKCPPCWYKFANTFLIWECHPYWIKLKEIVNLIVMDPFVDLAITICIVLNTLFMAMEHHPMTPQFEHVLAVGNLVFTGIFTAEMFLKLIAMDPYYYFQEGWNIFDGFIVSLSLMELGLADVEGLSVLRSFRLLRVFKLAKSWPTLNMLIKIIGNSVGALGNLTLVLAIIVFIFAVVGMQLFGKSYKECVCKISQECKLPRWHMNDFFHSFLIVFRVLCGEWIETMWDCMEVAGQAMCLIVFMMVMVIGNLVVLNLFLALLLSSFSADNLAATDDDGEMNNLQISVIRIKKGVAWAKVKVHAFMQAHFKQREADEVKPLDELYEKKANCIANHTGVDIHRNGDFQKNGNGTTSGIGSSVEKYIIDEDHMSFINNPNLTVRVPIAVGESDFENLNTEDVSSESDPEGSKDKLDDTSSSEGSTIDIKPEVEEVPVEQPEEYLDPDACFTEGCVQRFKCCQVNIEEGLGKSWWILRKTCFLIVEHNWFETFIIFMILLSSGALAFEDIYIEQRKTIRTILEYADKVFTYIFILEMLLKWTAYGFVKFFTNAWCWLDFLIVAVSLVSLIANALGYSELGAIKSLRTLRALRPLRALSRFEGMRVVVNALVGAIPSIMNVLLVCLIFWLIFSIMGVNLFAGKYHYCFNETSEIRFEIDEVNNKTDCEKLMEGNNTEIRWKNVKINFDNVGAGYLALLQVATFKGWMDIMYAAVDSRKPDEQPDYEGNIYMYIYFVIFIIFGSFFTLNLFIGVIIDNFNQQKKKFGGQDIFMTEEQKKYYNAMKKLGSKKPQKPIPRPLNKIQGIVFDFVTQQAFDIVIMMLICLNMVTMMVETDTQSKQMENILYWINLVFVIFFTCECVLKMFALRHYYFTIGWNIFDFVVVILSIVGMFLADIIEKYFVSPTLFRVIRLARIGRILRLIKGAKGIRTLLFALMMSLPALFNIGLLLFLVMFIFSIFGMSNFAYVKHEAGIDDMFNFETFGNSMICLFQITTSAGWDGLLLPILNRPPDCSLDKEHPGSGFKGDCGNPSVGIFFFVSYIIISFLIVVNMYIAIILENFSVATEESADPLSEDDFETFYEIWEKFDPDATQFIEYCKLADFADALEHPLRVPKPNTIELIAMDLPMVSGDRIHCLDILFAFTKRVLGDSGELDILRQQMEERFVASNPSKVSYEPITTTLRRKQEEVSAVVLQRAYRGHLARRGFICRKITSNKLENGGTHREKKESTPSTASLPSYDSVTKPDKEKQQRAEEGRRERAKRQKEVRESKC

A word on the pIC50: it is the negative decadic logarithm of the IC50, by convention in mol/L. A low value points to a large IC50. Consider `O=C(Nc1cccc(S(=O)(=O)Nc2nccs2)c1)[C@@H]1C[C@H]1c1ccccc1`, for which the pIC50 in series [1] and in series [3] was less than 4.52 each time. In addition, in series [2], the “inhibition (INH)” value is on record as “Not Active”.

For the compound `CN(C)S(=O)(=O)NC(=O)c1ccc(NC(=O)c2cccn2Cc2ccc(Cl)cc2)cc1`, in [2], the “inhibition (INH)” value is “Not Active”.

On to `CC(=O)NS(=O)(=O)c1ccc(NC(=O)[C@@H]2C[C@H]2c2ccccc2)cc1`, for which the negative logarithm of the IC50 (pIC50) in [1] and in series [3] was less than 4.52 throughout. Further, the “inhibition (INH)” value in series [2] was “Not Active”.

For `CC(=O)NS(=O)(=O)c1ccc(NC(=O)c2cc(Br)c(Br)n2-c2ccccc2)cc1`, the figures for the negative-log IC50 (pIC50) in [4] and in [5] were 4.72 and less than 4.52, respectively.

For `CC1CCCC(C)N1S(=O)(=O)c1ccc(NS(=O)(=O)c2ccc3c(c2)CC(=O)N3C)cc1` (configuration not stated), the pIC50 in [4] was 4.55; in series [5], less than 4.52.

As for `CC(=O)NS(=O)(=O)c1ccc(NC(=O)c2cccn2Cc2ccccc2)cc1`, the pIC50 in [4] was 4.64; in [5] it was less than 4.52.

Consider `CN(C)S(=O)(=O)NC(=O)c1ccc(NC(=O)c2cc3ccccc3o2)cc1`, for which, in series [2], the “inhibition (INH)” value is “Not Active”.

With `C[C@H](Oc1ccc(Cl)cc1)C(=O)Nc1ccc(C(=O)NS(C)(=O)=O)cc1`, the “inhibition (INH)” value in series [2] is recorded as “Not Active”.

For `CC1CCCCN1C(=O)c1ccc(NS(=O)(=O)c2ccc3[nH]c(=O)[nH]c3c2)cc1` (configuration not stated), the pIC50 in [4] and in series [5] was less than 4.52 each time.

For `CS(=O)(=O)NC(=O)c1ccc(NC(=O)c2cc(Br)c(Br)n2Cc2ccccc2)cc1`, the “inhibition (INH)” value in [2] is “Not Active”.

As for `CC(=O)NS(=O)(=O)c1ccc(NC(=O)c2cc(Br)c(Br)n2Cc2ccccc2)cc1`, in series [2], the “inhibition (INH)” value was “Not Active”.

As for `CS(=O)(=O)NC(=O)c1ccc(NC(=O)c2cccn2Cc2ccc(Cl)cc2)cc1`, the pIC50 in [4] and in [5] was less than 4.52 throughout. Besides, the inhibition result in series [6], in series [7], in [8], in [9], in series [10] and in [11] was “inactive” throughout. The “inhibition (INH)” value in series [2] was “Not Active”.

Regarding `CC(=O)NS(=O)(=O)c1ccc(NC(=O)CC(C)c2ccccc2)cc1` (configuration not stated), the results for the pIC50 in [4] and in series [5] were 4.68 and less than 4.52, respectively.

Consider `CC(CCc1ccc(O)cc1)NC(=O)Nc1ccc(S(=O)(=O)N2CCCC2)cc1` (configuration not stated), for which the pIC50 is 4.70 in [4] and less than 4.52 in series [5].

As to `O=C(Nc1cccc(S(=O)(=O)Nc2nccs2)c1)c1cccn1Cc1ccc(Cl)cc1`, the pIC50 in series [1] and in series [3] was less than 4.52 in each case. The “inhibition (INH)” value in [2] is reported as “Not Active”.

For `CC(=O)NS(=O)(=O)c1ccc(NC(=O)c2cccn2Cc2ccc(Cl)cc2)cc1`, in series [2], the “inhibition (INH)” value is on record as “Not Active”.

Consider `Cc1nc(-c2c(Cl)cccc2Cl)sc1C(=O)N[C@@H](Cc1ccccc1)C(=O)O`, for which the “inhibition (INH)” value in series [2] is “Not Active”.

Take `O=C(Nc1cccc(S(=O)(=O)Nc2nccs2)c1)c1cc(Br)c(Br)n1Cc1ccccc1`: the negative-log IC50 (pIC50) in series [1] and in [3] was less than 4.52 throughout. Besides, the “inhibition (INH)” value in series [2] was “Not Active”.

Regarding `CC(NS(=O)(=O)c1ccc(C2=CC(c3ccc(Cl)cc3)n3nnnc3N2)cc1)C(=O)O` (configuration not stated), the pIC50 in [4] and in series [5] was less than 4.52 throughout.

Consider `C[C@@H](Oc1ccc(Cl)cc1)C(=O)Nc1ccc(C(=O)NS(C)(=O)=O)cc1`, for which the “inhibition (INH)” value in series [2] is recorded as “Not Active”.

For `O=C(Nc1ccc(S(=O)(=O)Nc2nccs2)cc1)c1cccn1-c1ccccc1`, the pIC50 in series [1] and in series [3] was less than 4.52 in each case. For the same compound, the “inhibition (INH)” value in series [2] was “Not Active”.

Regarding `Cc1nn(C)cc1/C=C(\C#N)C(=O)Nc1ccc(S(=O)(=O)Nc2nccs2)cc1`, the pIC50 was 5.42 in series [4], less than 4.52 in series [1], 4.59 in series [5] and less than 4.52 in [3]. Also, the inhibition result in series [6], in [7], in [8], in [9], in series [10] and in series [11] was “inactive” throughout. In series [2], the “inhibition (INH)” value is reported as “Not Active”.

In the case of `NC1=N[C@H](O)[C@H]2[C@H]3O[C@]4(O)O[C@@H]([C@@H](O)[C@@]2(N1)[C@@H]4O)[C@]3(O)CO` [TETRODOTOXIN], the pIC50 was 9.00 in series [4] and 8.40 in series [5].

With `CN(C)S(=O)(=O)NC(=O)c1ccc(NC(=O)[C@@H]2C[C@H]2c2ccccc2)cc1`, in [2], the “inhibition (INH)” value is listed as “Not Active”.

On to `CS(=O)(=O)NC(=O)c1ccc(NC(=O)C2CC2c2ccc(F)c(F)c2)cc1` (racemic), for which the pIC50 in series [4] and in [5] was less than 4.52 in each case. In addition, the inhibition result in [6], in series [7], in [8], in series [9], in series [10] and in series [11] was “inactive” throughout. In series [2], the “inhibition (INH)” value was “Not Active”.

Turning to `CS(=O)(=O)NC(=O)c1ccc(NC(=O)c2cc(Br)c(Br)n2-c2ccccc2)cc1`, in [2], the “inhibition (INH)” value was “Not Active”.

On to `CS(=O)(=O)NC(=O)c1ccc(NC(=O)[C@@H]2C[C@H]2c2ccccc2)cc1`, for which the pIC50 in [4] and in series [5] was less than 4.52 in each case. Besides, the inhibition entry in series [6], in series [7], in series [8], in series [9], in series [10] and in series [11] was “inactive” throughout. In addition, in series [2], the “inhibition (INH)” value is reported as “Not Active”.

On to `C[C@@H](Oc1ccc(Cl)cc1)C(=O)Nc1ccc(C(=O)NS(=O)(=O)N(C)C)cc1`, for which, in series [2], the “inhibition (INH)” value is listed as “Not Active”.

For `O=C(Nc1ccc(S(=O)(=O)Nc2nccs2)cc1)[C@@H]1C[C@H]1c1ccccc1`, the values for the pIC50 in series [4] (cho) and in series [5] (cho) were 7.25 and 4.74, respectively.

As for `CS(=O)(=O)NC(=O)c1ccc(OC[C@@H]2C[C@H]2c2ccccc2)cc1`, the negative logarithm of the IC50 (pIC50) in series [1] and in series [3] was less than 4.52 throughout. The “inhibition (INH)” value in [2] is given as “Not Active”.

Regarding `CS(=O)(=O)NC(=O)c1cccc(OC[C@@H]2C[C@H]2c2ccccc2)c1`, the pIC50 in series [4], in [1], in [5] and in series [3] was less than 4.52 each time. Moreover, the inhibition entry in series [6], in series [7], in series [8], in [9], in series [10] and in [11] was “inactive” in each case. For the same compound, the “inhibition (INH)” value in [2] was “Not Active”.

For `O=C(Nc1ccc(S(=O)(=O)Nc2nccs2)cc1)c1cccn1Cc1ccccc1`, the pIC50 in [1] and in series [3] was less than 4.52 in each case. The “inhibition (INH)” value in series [2] is “Not Active”.

Regarding `O=C(Nc1cccc(S(=O)(=O)Nc2nccs2)c1)c1cccn1Cc1ccccc1`, the pIC50 in series [1] and in series [3] was less than 4.52 throughout. Moreover, the “inhibition (INH)” value in series [2] is given as “Not Active”.
